In brackets after ≈: the same amount, converted by molar mass. Activity calls are given as the source filed them. No cut-off for these calls is given here.
Columns and labels:
[1] = Aqueous solubility of compound incubated for 20 mins by UV-Visible spectrophotometric analysis; assay type: physicochemical; details: buffer
Outline: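 Solubility in ultrapure water containing 5% DMSO. Absorbance taken at each compound's λmax and compared with a six-point calibration made by serial dilution of a 50 μM standard, fitted by linear regression. Over-saturated solutions were sonicated at 37 °C for 10 min and centrifuged at 8000 RPM for 10 min. Supernatant absorbance was read, after dilution with 5% DMSO/water if above the calibration range.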

[2] = system: Mycobacterium tuberculosis; test: Antimycobacterial activity against XDR clinical isolate Mycobacterium tuberculosis PRAHA 1 assessed as inhibition of mycobacterial growth measured after 14 to 21 days of incubation by Sulas semisynthetic medium based assay; assay type: functional; details: time 14-21 day
Outline: (§1)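 Clinical MDR/XDR M. tuberculosis isolates were tested by the Sula's semisynthetic medium micromethod. Compounds in DMSO at 1000 to 0.5 μmol/L, in twofold-type steps. Incubation at 37 °C, read at 14 and 21 days. MIC99 is the lowest concentration inhibiting >99% of growth. Drug resistance or susceptibility of each isolate is to amikacin, clofazimine, gentamicin, ofloxacin, streptomycin and the others listed.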

[3] = Selectivity index, ratio of IC50 for cytotoxicity against human HepG2 cells by MTT assay to MIC99 for antitubercular activity against Mycobacterium tuberculosis CNCTC My 331/88 (H37Rv) assessed as inhibition of bacterial growth measured after 14 days of incubation; assay type: functional; details: time 14 day
Outline: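 HepG2 cells, 15 × 10³/well, were attached overnight and exposed 24 h to serial dilutions (DMSO ≤1%). Read by MTT at 0.5 mg/mL for 1 h and 570 nm. IC50 from 4-parameter regression, three independent experiments in triplicate. SI is HepG2 IC50 divided by H37Rv MIC99.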

[4] = system: Mycobacterium tuberculosis; test: Antimycobacterial activity against XDR clinical isolate Mycobacterium tuberculosis PRAHA 131 assessed as inhibition of mycobacterial growth measured after 14 to 21 days of incubation by Sulas semisynthetic medium based assay; assay type: functional; details: time 14-21 day; outline: as §1
[5] = system: Mycobacterium tuberculosis; test: Antimycobacterial activity against XDR clinical isolate Mycobacterium tuberculosis 8666/2010 assessed as inhibition of mycobacterial growth measured after 14 to 21 days of incubation by Sulas semisynthetic medium based assay; assay type: functional; details: time 14-21 day; outline: as §1
[6] = system: Mycobacterium tuberculosis; test: Antimycobacterial activity against MDR clinical isolate Mycobacterium tuberculosis 7357/1998 assessed as inhibition of mycobacterial growth measured after 14 to 21 days of incubation by Sulas semisynthetic medium based assay; assay type: functional; details: time 14-21 day; outline: as §1
[7] = system: Mycobacterium tuberculosis; test: Antimycobacterial activity against XDR clinical isolate Mycobacterium tuberculosis 9449/2007 assessed as inhibition of mycobacterial growth measured after 14 to 21 days of incubation by Sulas semisynthetic medium based assay; assay type: functional; details: time 14-21 day; outline: as §1
[8] = system: Mycobacterium tuberculosis; test: Antimycobacterial activity against MDR clinical isolate Mycobacterium tuberculosis PRAHA 131 assessed as inhibition of mycobacterial growth measured after 14 to 21 days of incubation by Sulas semisynthetic medium based assay; assay type: functional; details: time 14-21 day; outline: as §1
[9] = system: Mycobacterium tuberculosis; test: Antimycobacterial activity against XDR clinical isolate Mycobacterium tuberculosis PRAHA 4 assessed as inhibition of mycobacterial growth measured after 14 to 21 days of incubation by Sulas semisynthetic medium based assay; assay type: functional; details: time 14-21 day; outline: as §1
[10] = system: Mycobacterium tuberculosis; test: Antimycobacterial activity against MDR clinical isolate Mycobacterium tuberculosis 8666/2010 assessed as inhibition of mycobacterial growth measured after 14 to 21 days of incubation by Sulas semisynthetic medium based assay; assay type: functional; details: time 14-21 day; outline: as §1
Klebsiella pneumoniae [11] = test: Antibacterial activity against ESBL negative Klebsiella pneumoniae C1950 assessed as inhibition of bacterial growth incubated for 24 to 48 hrs by microdilution broth method; assay type: functional, organism-based; details: time 24-48 hrs
Outline: (§2)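 Clinical isolates kept at –70 °C and subcultured twice on Mueller-Hinton agar, using the second subculture. Broth microdilution in Mueller-Hinton broth at pH 7.4 with two-fold serial compound dilutions and DMSO ≤1% final. Inoculum was 10 μL of a 1.5 × 10⁸ CFU/mL suspension. Incubated at 36 °C ± 1 °C and read at 24 h and 48 h. MIC taken as 95% growth inhibition.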

Staphylococcus aureus [12] = test: Antibacterial activity against methicilin-resistant Staphylococcus aureus C1923 assessed as inhibition of bacterial growth incubated for 24 to 48 hrs by microdilution broth method; assay type: functional, organism-based; details: time 24-48 hrs
Outline: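 Clinical isolates, stored at −70 °C, were passaged twice on Mueller-Hinton agar. Broth microdilution in Mueller-Hinton broth, pH 7.4, with twofold serial dilutions. DMSO was at most 1% final. Inoculum 1.5 × 10⁸ CFU/mL suspension. MIC is 95% growth inhibition, read after 24 and 48 h at 36 °C.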

Mycobacterium kansasii = test: Antitubercular activity against Mycobacterium kansasii CNCTC My 235/80 assessed as inhibition of bacterial growth measured after 7 days of incubation by Sulas semisynthetic medium based assay; assay type: functional; details: CNCTC My 235/80, 168 h, time 7 day
Outline: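 Micromethod in Sula's semisynthetic medium. MIC is the lowest concentration inhibiting >99% of the mycobacterial population. Isoniazid was the standard.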

[13] = system: Mycobacterium tuberculosis; test: Antimycobacterial activity against MDR clinical isolate Mycobacterium tuberculosis 234/2005 assessed as inhibition of mycobacterial growth measured after 14 to 21 days of incubation by Sulas semisynthetic medium based assay; assay type: functional; details: time 14-21 day; outline: as §1
Escherichia coli [14] = test: Antibacterial activity against Escherichia coli A1235 assessed as inhibition of bacterial growth incubated for 24 to 48 hrs by microdilution broth method; assay type: functional, organism-based; details: time 24-48 hrs; outline: as §2
Staphylococcus aureus [15] = test: Antibacterial activity against Staphylococcus aureus C1947 assessed as inhibition of bacterial growth incubated for 24 to 48 hrs by microdilution broth method; assay type: functional, organism-based; details: time 24-48 hrs; outline: as §2
[16] = system: Staphylococcus epidermidis; test: Antibacterial activity against Staphylococcus epidermidis C1936 assessed as inhibition of bacterial growth incubated for 24 to 48 hrs by microdilution broth method; assay type: functional, organism-based; details: time 24-48 hrs; outline: as §2
Staphylococcus aureus [17] = test: Antibacterial activity against Staphylococcus aureus C1947 assessed as inhibition of bacterial growth at 125 uM incubated for 24 to 48 hrs by microdilution broth method; assay type: functional, organism-based; details: time 24-48 hrs
Enterococcus faecium = test: Antibacterial activity against vancomycin-resistant Enterococcus faecium assessed as inhibition of bacterial growth at 125 uM incubated for 24 to 48 hrs by microdilution broth method; assay type: functional, organism-based; details: time 24-48 hrs
[18] = system: Staphylococcus epidermidis; test: Antibacterial activity against Staphylococcus epidermidis C1936 assessed as inhibition of bacterial growth at 125 uM incubated for 24 to 48 hrs by microdilution broth method; assay type: functional, organism-based; details: time 24-48 hrs
Klebsiella pneumoniae [19] = test: Antibacterial activity against ESBL negative Klebsiella pneumoniae C1950 assessed as inhibition of bacterial growth at 125 uM incubated for 24 to 48 hrs by microdilution broth method; assay type: functional, organism-based; details: time 24-48 hrs
Pseudomonas aeruginosa = test: Antibacterial activity against multidrug-resistant Pseudomonas aeruginosa A1245 assessed as inhibition of bacterial growth at 125 uM incubated for 24 to 48 hrs by microdilution broth method; assay type: functional, organism-based; details: time 24-48 hrs
Escherichia coli [20] = test: Antibacterial activity against Escherichia coli A1235 assessed as inhibition of bacterial growth at 125 uM incubated for 24 to 48 hrs by microdilution broth method; assay type: functional, organism-based; details: time 24-48 hrs
Staphylococcus aureus [21] = test: Antibacterial activity against methicilin-resistant Staphylococcus aureus C1923 assessed as inhibition of bacterial growth at 125 uM incubated for 24 to 48 hrs by microdilution broth method; assay type: functional, organism-based; details: time 24-48 hrs
Klebsiella pneumoniae [22] = test: Antibacterial activity against ESBL positive Klebsiella pneumoniae C1914 assessed as inhibition of bacterial growth at 125 uM incubated for 24 to 48 hrs by microdilution broth method; assay type: functional, organism-based; details: time 24-48 hrs

Compound | solubility at 20 min [1] | MIC99 [2] | Selectivity Index [3] | MIC99 [4] | MIC99 [5] | MIC99 [6] | MIC99 [7] | MIC99 [8] | MIC99 [9] | MIC99 [10] | Activity (Klebsiella pneumoniae [11]) | Activity (Staphylococcus aureus [12]) | MIC99 (Mycobacterium kansasii) | MIC99 [13] | Activity (Escherichia coli [14]) | Activity (Staphylococcus aureus [15]) | Activity [16] | also measured
O=c1[nH]c(N2CCSCC2)nc2ncn(Cc3ccc4ccccc4c3)c12 | 9.3 µM (≈ 3.51 µg/mL) | 16 µM (≈ 6.04 µg/mL) | 16 | 16 µM (≈ 6.04 µg/mL) | 8 µM (≈ 3.02 µg/mL) | 16 µM (≈ 6.04 µg/mL) | 16 µM (≈ 6.04 µg/mL) | 8 µM (≈ 3.02 µg/mL) | 16 µM (≈ 6.04 µg/mL) | 8 µM (≈ 3.02 µg/mL) | inactive | inactive | 32 µM (≈ 12.1 µg/mL) | 16 µM (≈ 6.04 µg/mL) | inactive | inactive | inactive | 
O=c1[nH]c(N2CCOCC2)nc2ncn(Cc3ccc4ccccc4c3)c12 | 46.9 µM (≈ 16.9 µg/mL) | 64 µM (≈ 23.1 µg/mL) | 31.25 | 32 µM (≈ 11.6 µg/mL) | 64 µM (≈ 23.1 µg/mL) | 32 µM (≈ 11.6 µg/mL) | 64 µM (≈ 23.1 µg/mL) | 32 µM (≈ 11.6 µg/mL) | 32 µM (≈ 11.6 µg/mL) | 32 µM (≈ 11.6 µg/mL) | inactive | inactive | 32 µM (≈ 11.6 µg/mL) | 16 µM (≈ 5.78 µg/mL) | inactive | inactive | inactive | 
O=c1[nH]c(N2CCCCC2)nc2ncn(Cc3ccc4ccccc4c3)c12 | 8.4 µM (≈ 3.02 µg/mL) | 16 µM (≈ 5.75 µg/mL) | 43.6 | 16 µM (≈ 5.75 µg/mL) | 8 µM (≈ 2.88 µg/mL) | 16 µM (≈ 5.75 µg/mL) | 16 µM (≈ 5.75 µg/mL) | 8 µM (≈ 2.88 µg/mL) | 16 µM (≈ 5.75 µg/mL) | 8 µM (≈ 2.88 µg/mL) | inactive | inactive | > 500 µM | 16 µM (≈ 5.75 µg/mL) | inactive | inactive | inactive | 
c1ccc2cc(Cn3cnc4nc(N5CCOCC5)nc(NC5CCC5)c43)ccc2c1 | 159 µM (≈ 65.9 µg/mL) | 4 µM (≈ 1.66 µg/mL) | 16.5 | 8 µM (≈ 3.32 µg/mL) | 8 µM (≈ 3.32 µg/mL) | 4 µM (≈ 1.66 µg/mL) | 8 µM (≈ 3.32 µg/mL) | 4 µM (≈ 1.66 µg/mL) | 8 µM (≈ 3.32 µg/mL) | 4 µM (≈ 1.66 µg/mL) | inactive | Active | 8 µM (≈ 3.32 µg/mL) | 4 µM (≈ 1.66 µg/mL) | inactive | Active | Active | 
Nc1nc(N2CCOCC2)nc2ncn(Cc3ccc4ccccc4c3)c12 | 97.7 µM (≈ 35.2 µg/mL) |  | >125 | 4 µM (≈ 1.44 µg/mL) | 4 µM (≈ 1.44 µg/mL) |  | 4 µM (≈ 1.44 µg/mL) | 2 µM (≈ 0.721 µg/mL) |  | 2 µM (≈ 0.721 µg/mL) | inactive | inactive |  |  | inactive | inactive | inactive | Activity (Staphylococcus aureus [17]): inactive; Activity (Enterococcus faecium): inactive; Activity [18]: inactive; Activity (Klebsiella pneumoniae [19]): inactive; Activity (Pseudomonas aeruginosa): inactive; Activity (Escherichia coli [20]): inactive; Activity (Staphylococcus aureus [21]): inactive; Activity (Klebsiella pneumoniae [22]): inactive
c1ccc(CNc2nc(N3CCOCC3)nc3ncn(Cc4ccc5ccccc5c4)c23)cc1 | 58.9 µM (≈ 26.5 µg/mL) | 4 µM (≈ 1.8 µg/mL) | 16.9 | 4 µM (≈ 1.8 µg/mL) | 4 µM (≈ 1.8 µg/mL) | 2 µM (≈ 0.901 µg/mL) | 4 µM (≈ 1.8 µg/mL) | 4 µM (≈ 1.8 µg/mL) | 4 µM (≈ 1.8 µg/mL) | 4 µM (≈ 1.8 µg/mL) | inactive | inactive | 4 µM (≈ 1.8 µg/mL) | 2 µM (≈ 0.901 µg/mL) | inactive | inactive | inactive | 
COc1nc(N2CCOCC2)nc2ncn(Cc3ccc4ccccc4c3)c12 |  | 16 µM (≈ 6.01 µg/mL) | 32 | 16 µM (≈ 6.01 µg/mL) | 8 µM (≈ 3 µg/mL) | 16 µM (≈ 6.01 µg/mL) | 16 µM (≈ 6.01 µg/mL) | 8 µM (≈ 3 µg/mL) | 16 µM (≈ 6.01 µg/mL) | 8 µM (≈ 3 µg/mL) | inactive | inactive | 16 µM (≈ 6.01 µg/mL) | 16 µM (≈ 6.01 µg/mL) | inactive | inactive | inactive | 
